In ChEMBL document CHEMBL4819034, “Tricyclic-Carbocyclic RORγt Inverse Agonists-Discovery of BMS-986313” (J Med Chem, 2021) one finds inhibition in vivo and Activity data, which are given here for one compound.

The subject of experiment [1] is Mus musculus. The experiment is described as follows: Protection against recombinant human IL23-induced acanthosis C57BL/6 mouse model assessed as inhibition of ear thickening at 6 mg/kg, po BID for 10 days and measured every other day relative to control. The experiment is classed as functional. Particulars: C57BL/6, po, 240 h, time 10 day. Summed up: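 IL-23 ear-injection acanthosis model in C57BL/6 mice with BID oral dosing. Ear thickness % change was recorded every other day, before each next injection, from a day 0 baseline. Inhibition of ear thickening was calculated against the placebo arm from the area under the curve over the study duration.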

Experiment [2] concerns Mus musculus. Kind of experiment: Protection against recombinant human IL23-induced acanthosis C57BL/6 mouse model assessed as reduction in IL-17A mRNA levels at 3 mg/kg, po BID BID for 10 days by qRT-PCR analysis relative to control. Also noted: scale not given: the % may be the effect or the level left. The experiment is classed as functional. Particulars: time 10 day. Summed up:
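In the IL-23 ear-injection model in C57BL/6 mice with BID oral dosing, ear tissue was collected from all animals at study end on day 10. IL-17A and IL-17F mRNA expression was quantified by qPCR and compared with the placebo arm.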
(In general: In qPCR the cycle at which signal appears reflects the starting amount.)

In the case of `CC(C)(O)C(=O)N[C@@H]1CC[C@@]2(S(=O)(=O)c3ccc(F)cc3)c3ccc(C(F)(C(F)(F)F)C(F)(F)F)cc3CC[C@@H]12`, the inhibition in vivo at 6 mg/kg in experiment [1] turned out to be 43.4%. In addition, in experiment [2], the Activity amounted to 2.7%.

As a reminder, the inhibition in vivo is the percentage by which the read-out fell short of the control.
